Measured values taken from ChEMBL document CHEMBL1141461, “Polyene antibiotics from Streptomyces mediocidicus” (2007).
≈ marks a conversion by molar mass, not a printed value.

Tests used:
Format in all cases: functional
[1] = tested on: Diutina rugosa; assay: Antifungal activity against Candida rugosa GC 3077
Method in brief: (§1)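 Yeast MIC by broth microdilution in RPMI-1640. Agent at final 0.03-128 µg/mL, yeast inoculum 0.5-2.5 × 10^3 cfu/mL. MIC read after 48 h incubation at 30 °C.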

[2] = tested on: Candida parapsilosis; assay: Antifungal activity against Candida parapsilosis GC 3074; conditions: Lodderomyces parapsilosis; method in brief: as §1
[3] = tested on: Aspergillus fumigatus; assay: Antifungal activity against Aspergillus fumigatus GC 3092
[4] = tested on: Pichia kudriavzevii; assay: Antifungal activity against Candida Krussii GC 3067; method in brief: as §1
[5] = tested on: Candida parapsilosis; assay: Antifungal activity against Candida parapsilosis GC 3075; conditions: Lodderomyces parapsilosis; method in brief: as §1
[6] = tested on: Candida albicans; assay: Antifungal activity against Candida albicans GC 3066; method in brief: as §1
[7] = tested on: Candida tropicalis; assay: Antifungal activity against Candida tropicalis GC 3080; method in brief: as §1
[8] = tested on: Clavispora lusitaniae; assay: Antifungal activity against Candida lusitaniae GC 3068; method in brief: as §1
[9] = tested on: Kluyveromyces marxianus; assay: Antifungal activity against Candida pseudotropicalis GC 3070; method in brief: as §1
[10] = tested on: Candida tropicalis; assay: Antifungal activity against Candida tropicalis GC 3081; method in brief: as §1
[11] = tested on: Candida parapsilosis; assay: Antifungal activity against Candida parapsilosis GC 3076; conditions: Lodderomyces parapsilosis; method in brief: as §1
[12] = tested on: Candida albicans; assay: Antifungal activity against Candida albicans GC 3064; method in brief: as §1
[13] = tested on: Aspergillus niger; assay: Antifungal activity against Aspergillus niger GC 3091
[14] = tested on: Candida albicans; assay: Antifungal activity against Candida albicans GC 3065; method in brief: as §1

Row | SMILES | MIC [1] | MIC [2] | MIC [3] | MIC [4] | MIC [5] | MIC [6] | MIC [7] | MIC [8] | MIC [9] | MIC [10] | MIC [11] | MIC [12] | MIC [13] | MIC [14]
1 | C[C@@H]1[C@H](O)[C@@H](C)/C=C/C=C/C=C/C=C/C=C/C=C/C=C/[C@H](O[C@@H]2O[C@H](C)[C@@H](O)[C@H](N)[C@@H]2O)C[C@@H]2O[C@](O)(C[C@@H](O)C[C@@H](O)[C@H](O)CC[C@@H](O)C[C@@H](O)CC(=O)O[C@H]1C)C[C@H](O)[C@H]2C(=O)O [AMPHOTERICIN B] | 0.5 µg/mL (≈ 0.541 µM) | 0.25 µg/mL (≈ 0.271 µM) | 0.25 µg/mL (≈ 0.271 µM) | 0.5 µg/mL (≈ 0.541 µM) | 0.5 µg/mL (≈ 0.541 µM) | 0.25 µg/mL (≈ 0.271 µM) | 0.5 µg/mL (≈ 0.541 µM) | 0.25 µg/mL (≈ 0.271 µM) | 0.25 µg/mL (≈ 0.271 µM) | 0.5 µg/mL (≈ 0.541 µM) | 0.5 µg/mL (≈ 0.541 µM) | 0.5 µg/mL (≈ 0.541 µM) | 0.25 µg/mL (≈ 0.271 µM) | 0.25 µg/mL (≈ 0.271 µM)
2 | C\C(=C/C=C/C=C/CC/C=C/C(C)C(O)C(C)C(O)/C=C/C=C/C=C/C=C/C=C/C=C/CC(OS(=O)(=O)O)C(C)C(=O)CC(O)CC(O)/C=C/CC(O)CC(O)CC(O)/C=C/CC(O)CC(O)/C=C/CC(O)CC(O)CCCNC(=N)N)C(=O)O (stereo not given) [CLETHRAMYCIN] | 4 µg/mL (≈ 3.28 µM) | 16 µg/mL (≈ 13.1 µM) | > 128 µg/mL | 2 µg/mL (≈ 1.64 µM) | 16 µg/mL (≈ 13.1 µM) | 4 µg/mL (≈ 3.28 µM) | 16 µg/mL (≈ 13.1 µM) | 4 µg/mL (≈ 3.28 µM) | 2 µg/mL (≈ 1.64 µM) | 8 µg/mL (≈ 6.57 µM) | 16 µg/mL (≈ 13.1 µM) | 4 µg/mL (≈ 3.28 µM) | 4 µg/mL (≈ 3.28 µM) | 4 µg/mL (≈ 3.28 µM)

Next, values leading:

Row | MIC [1] | MIC [2] | MIC [3] | MIC [4] | MIC [5] | MIC [6] | MIC [7] | MIC [8] | MIC [9] | MIC [10] | MIC [11] | MIC [12] | MIC [13] | MIC [14] | SMILES
3 | 1 µg/mL (≈ 0.912 µM) | 2 µg/mL (≈ 1.82 µM) | 16 µg/mL (≈ 14.6 µM) | 1 µg/mL (≈ 0.912 µM) | 4 µg/mL (≈ 3.65 µM) | 1 µg/mL (≈ 0.912 µM) | 2 µg/mL (≈ 1.82 µM) | 2 µg/mL (≈ 1.82 µM) | 1 µg/mL (≈ 0.912 µM) | 2 µg/mL (≈ 1.82 µM) | 2 µg/mL (≈ 1.82 µM) | 1 µg/mL (≈ 0.912 µM) | 1 µg/mL (≈ 0.912 µM) | 1 µg/mL (≈ 0.912 µM) | C\C(=C/C=C/C=C/CC/C=C/C(C)C(O)C(C)C(O)/C=C/C=C/C=C/C=C/C=C/C=C/CC(O)C(C)C(=O)CC(O)CC(O)/C=C/CC(O)CC(O)CC(O)/C=C/CC(O)CC(O)/C=C/CC(O)CC(O)CCCN)C(=O)O (stereo not given) [MEDIOMYCIN B]
4 | 8 µg/mL (≈ 6.72 µM) | 128 µg/mL (≈ 108 µM) | > 128 µg/mL | 8 µg/mL (≈ 6.72 µM) | > 128 µg/mL | 32 µg/mL (≈ 26.9 µM) | 16 µg/mL (≈ 13.4 µM) | 16 µg/mL (≈ 13.4 µM) | 8 µg/mL (≈ 6.72 µM) | 32 µg/mL (≈ 26.9 µM) | > 128 µg/mL | 16 µg/mL (≈ 13.4 µM) | > 128 µg/mL | 16 µg/mL (≈ 13.4 µM) | COC(=O)/C(C)=C/C=C/C=C/CC/C=C/C(C)C(O)C(C)C(O)/C=C/C=C/C=C/C=C/C=C/C=C/CC(OS(=O)(=O)O)C(C)C(=O)CC(O)CC(O)/C=C/CC(O)CC(O)CC(O)/C=C/CC(O)CC(O)/C=C/CC(O)CC(O)CCCN (stereo not given)
5 | 2 µg/mL (≈ 1.7 µM) | 16 µg/mL (≈ 13.6 µM) | 128 µg/mL (≈ 109 µM) | 2 µg/mL (≈ 1.7 µM) | 16 µg/mL (≈ 13.6 µM) | 4 µg/mL (≈ 3.4 µM) | 16 µg/mL (≈ 13.6 µM) | 2 µg/mL (≈ 1.7 µM) | 1 µg/mL (≈ 0.85 µM) | 8 µg/mL (≈ 6.8 µM) | 16 µg/mL (≈ 13.6 µM) | 2 µg/mL (≈ 1.7 µM) | 1 µg/mL (≈ 0.85 µM) | 2 µg/mL (≈ 1.7 µM) | C\C(=C/C=C/C=C/CC/C=C/C(C)C(O)C(C)C(O)/C=C/C=C/C=C/C=C/C=C/C=C/CC(OS(=O)(=O)O)C(C)C(=O)CC(O)CC(O)/C=C/CC(O)CC(O)CC(O)/C=C/CC(O)CC(O)/C=C/CC(O)CC(O)CCCN)C(=O)O (stereo not given) [MEDIOMYCIN A]
